For 6 compounds, GI50 results are on record in ChEMBL document CHEMBL3585255, “The Cephalostatins. 24. Isolation, Structure, and Cancer Cell Growth Inhibition of Cephalostatin 20” (2015).

For orientation: GI50 means the concentration giving 50% growth inhibition. Read a low GI50 as greater sensitivity of the cells.

Common to all, as to assay type: functional
Experiment [1] in a line: Cytotoxicity against human BxPC3 cells after 48 hrs by sulforhodamine B assay. The settings on record: BXPC-3, 48 h. The essentials: (§1)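 Cells in RPMI1640 with 5% fetal bovine serum were plated in 96-well plates and incubated 24 h before serial dilutions of compound were added. After 48 h exposure, cells were fixed with trichloroacetic acid and stained with sulforhodamine B, and optical density was read on a plate reader. GI50, the concentration giving 50% reduction in net protein increase, was calculated from the OD data.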

A further experiment has as its system MCF7. Kind of experiment: Cytotoxicity against human MCF7 cells after 48 hrs by sulforhodamine B assay. The conditions noted are these: MCF7, 48 h. In outline:
as §1

The subject of another experiment is SF-268. Kind of experiment: Cytotoxicity against human SF268 cells after 48 hrs by sulforhodamine B assay. The settings on record: SF-268, 48 h. The essentials:
as §1
For orientation: Sulforhodamine B stains cellular protein and so reports cell mass.

The next experiment concerns NCI-H460. Kind of experiment: Cytotoxicity against human NCI-H460 cells after 48 hrs by sulforhodamine B assay. The conditions noted are these: NCI-H460, 48 h. In outline: as §1
A short description of experiment [2]: Cytotoxicity against human KM20L2 cells after 48 hrs by sulforhodamine B assay. The conditions noted are these: KM-20L2, 48 h. The essentials: as §1
For the next experiment, the system named is DU-145. Kind of experiment: Cytotoxicity against human DU145 cells after 48 hrs by sulforhodamine B assay. The settings on record: DU-145, 48 h. The essentials: as §1

For the compound `C[C@@H]1[C@]2(O[C@H]3C=C4[C@@H]5CC[C@H]6Cc7nc8c(nc7C[C@]6(C)[C@H]5C[C@@H](O)[C@]4(C)[C@]31O)C[C@@H]1CC[C@H]3C4=CC[C@@H]5[C@H](C)[C@@](O)([C@H](O)CC(C)(C)O)OC[C@]45C(=O)C[C@]3(O)[C@@]1(C)C8)O[C@](C)(CO)C[C@H]2O`, the concentration for 50% growth inhibition (GI50) in experiment [1] turned out to be 16 nM; in the experiment on MCF7, 22 nM; in the experiment on SF-268 it was 36 nM; with NCI-H460, 6 nM; in experiment [2], 7.2 nM; with DU-145 it was 210 nM.

`C[C@@H]1[C@]2(O[C@H]3C=C4[C@@H]5CC[C@H]6Cc7nc8c(nc7C[C@]6(C)[C@H]5C[C@@H](O)[C@]4(C)[C@]31O)C[C@@H]1CC[C@H]3C4=CC[C@@H]5[C@H](C)[C@@]6(OC[C@]45C(=O)C[C@@H]3[C@@]1(C)C8)OC(C)(C)C[C@H]6O)O[C@](C)(CO)C[C@H]2O` [CEPHALOSTATIN 1]: the concentration for 50% growth inhibition (GI50) in experiment [1] stood at 0.044 nM; in the experiment with MCF7, 0.099 nM; with SF-268, 1.6 nM; in the experiment on NCI-H460 it was 0.044 nM; in experiment [2], 0.066 nM; with DU-145 it was 0.11 nM.

For the compound `C[C@@H]1[C@]2(O[C@H]3C=C4[C@@H]5CC[C@H]6Cc7nc8c(nc7C[C@]6(C)[C@H]5C[C@@H](O)[C@]4(C)[C@]31O)C[C@@H]1CC[C@H]3C4=CC[C@@H]5[C@H](C)[C@@]6(OC[C@]45C(=O)C[C@]3(O)[C@@]1(C)C8)OC(C)(C)C[C@H]6O)O[C@](C)(CO)C[C@H]2O` [CEPHALOSTATIN 2], the concentration for 50% growth inhibition (GI50) is 0.022 nM in experiment [1]; 0.022 nM in the experiment on MCF7; 0.12 nM with SF-268; 0.0056 nM with NCI-H460; 0.006 nM in experiment [2]; 0.11 nM in the experiment with DU-145.

Take `C[C@@H]1[C@]2(O[C@H]3C=C4[C@@H]5CC[C@H]6Cc7nc8c(nc7C[C@]6(C)[C@H]5C[C@@H](O)[C@]4(C)[C@]31O)C[C@@H]1CC[C@H]3C4=CC[C@@H]5[C@H](C)[C@@]6(OC[C@]45C(=O)C[C@]3(O)[C@@]1(C)C8)OC(C)(C)[C@@H](C)[C@H]6O)O[C@](C)(CO)C[C@H]2O` [CEPHALOSTATIN 3]: the GI50 in experiment [1] turned out to be 0.043 nM; with MCF7, 0.032 nM; in the experiment on SF-268, 0.58 nM; in the experiment with NCI-H460 it was 0.043 nM; in experiment [2], 0.096 nM; in the experiment on DU-145, 0.16 nM.

For the compound `C[C@@H]1[C@]2(O[C@H]3C=C4[C@@H]5CC[C@H]6Cc7nc8c(nc7C[C@]6(C)[C@H]5C[C@@H](O)[C@]4(C)[C@]31O)C[C@@H]1CC[C@H]3[C@@]45O[C@@H]4C[C@@H]4[C@H](C)[C@@]6(OC[C@@]45C(=O)C[C@]3(O)[C@@]1(C)C8)OC(C)(C)C[C@H]6O)O[C@](C)(CO)C[C@H]2O` [CEPHALOSTATIN 4], the GI50 was found to be 36 nM in experiment [1]; 43 nM in the experiment with MCF7; 21 nM in the experiment with SF-268; 44 nM in the experiment on NCI-H460; 39 nM in experiment [2]; 31 nM in the experiment on DU-145.

`C[C@H]1[C@@H](O)C2(Oc3cc4c(c5c3[C@H](C[C@H]5O)[C@@H]2C)CC[C@H]2Cc3nc5c(nc3C[C@]42C)C[C@@H]2CC[C@H]3C4=C[C@@H]6O[C@@]7(C[C@]6(O)[C@@]4(C)[C@H](O)C[C@@H]3[C@@]2(C)C5)O[C@](C)(CO)C[C@H]7O)OC1(C)C` (stereo partly specified) [CEPHALOSTATIN 5]: the GI50 in experiment [1] was determined as 330 nM; in the experiment with MCF7, 340 nM; in the experiment with SF-268, 440 nM; with NCI-H460, 150 nM; in experiment [2], 100 nM; with DU-145, 120 nM.
